Hits are enriched below; roughly 3.3% of the tested compounds scored in any of these assays.
rCAG RNA binder = molecules binding r(CAG) RNA repeats; 370,000 compounds, 1.3% hits; inhibition, % at 3 µM; r(CAG) RNA repeat, TO-PRO-1 dye displacement fluorescence; AID 651821;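 active = inhibition above the plate cutoff, the mean of all test compounds on that plate plus 3 SD, cut at about 35% in these data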;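 note: 0% = DMSO alone and 100% = 100 µM mitoxantrone as full dye displacement; higher means more dye released from RNA so lower well fluorescence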
PRMT1 inh = blocks human protein arginine methyltransferase 1; recombinant PRMT1, activity-based probe fluorescence polarization; inhibition, % at 2.79 µM; 370,000 compounds, 1.3% hits;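 active = inhibition above about 21% made by adding two undisclosed values, limit read from the data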
mABHD4 FP = inhibits mouse alpha/beta hydrolase domain 4. Q8VD66. purified mABHD4, FP-Rh probe fluorescence polarization. inhibition, % at 8.92 µM. 370,000 compounds, 0.54% hits. AID 720543;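 active = inhibition exceeding the mean over every tested compound plus 3 SD, cut at about 30% in these data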;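 note: 0% = plate median of compound wells and 100% = S159A mutant with DMSO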
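System: mouse ABHD4 enzyme, wild type / Medium: HEPES pH 7.0, NaCl, Pluronic buffer / Reagent: FP-Rh activity-based fluorescent probe / Control set: S159A mutant high control, sample median low control / Detection: fluorescence polarization with parallel and perpendicular emission, 525/598 nm / Schedule: 45 min + 60 min at 25 °C / Compound dosing: 8.92 µM, single dose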
SIAE inh = blocks human sialic acid acetylesterase; inhibition, % at 9.66 µM; SIAE FP-Rh probe binding, fluorescence polarization; 370,000 compounds, 0.69% hits; AID 1053197;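 active = inhibition above a cutoff: mean of compounds within the control limits plus 3 SD of those, cut at about 17% in these data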;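 note: 0% = plate median of compound wells and 100% = probe without SIAE protein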
Target sequence (Q9HAT2 whole entry, looked up): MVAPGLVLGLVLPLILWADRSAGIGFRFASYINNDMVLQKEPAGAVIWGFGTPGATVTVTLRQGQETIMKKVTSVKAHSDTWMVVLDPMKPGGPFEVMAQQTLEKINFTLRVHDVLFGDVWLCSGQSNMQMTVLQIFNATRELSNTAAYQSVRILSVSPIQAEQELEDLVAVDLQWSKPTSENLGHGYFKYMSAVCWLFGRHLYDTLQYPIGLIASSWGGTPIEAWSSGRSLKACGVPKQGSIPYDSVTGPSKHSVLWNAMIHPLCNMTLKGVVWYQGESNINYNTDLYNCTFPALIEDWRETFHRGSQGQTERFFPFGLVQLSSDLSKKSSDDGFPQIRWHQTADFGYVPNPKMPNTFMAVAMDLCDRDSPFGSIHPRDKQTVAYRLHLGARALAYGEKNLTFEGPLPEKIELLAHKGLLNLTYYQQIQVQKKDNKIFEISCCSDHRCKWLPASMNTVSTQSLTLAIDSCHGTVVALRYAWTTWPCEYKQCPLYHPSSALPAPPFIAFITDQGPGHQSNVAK
TCR CD3 inh = human TCR-CD3 binding inhibition. TAMRA-labeled TCR probe fluorescence, biochemical. inhibition, % at 9.4 µM. 360,000 compounds, 0.37% hits. AID 651800; in the data active = inhibition above about 19%;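 note: recombinant mutant TCR 2C K166C tagged with TAMRA read by polarization; 0% = receptor in buffer alone and 100% = receptor with positive control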
SIAE confirm = confirmation of human SIAE inhibitors. inhibition, % at 9.66 µM. shares compounds with SIAE inh. SIAE FP-Rh activity-based probe, fluorescence polarization. 2,300 compounds, 13% hits;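 active = mean inhibition of the replicates above the hit cutoff set in the primary screen, cut at about 17% in these data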;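 note: 0% = SIAE with DMSO and probe and 100% = probe without SIAE; inhibitors lower polarization as more probe stays unbound to SIAE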
Numbers without * were called inactive; nt = no result shown.

SMILES	rCAG RNA binder	PRMT1 inh	mABHD4 FP	SIAE inh	TCR CD3 inh	SIAE confirm
CC(=O)c1ccc(NC(=S)Nc2cccc3ccccc23)cc1	14	3	14	32*	-6	1
O=C(NCc1ccc(F)cc1)C1CCCN(c2nc3ccccc3o2)C1 (stereo unspecified)	1	0	5	-1	nt	nt
COc1ccc2nc(SCc3cnc(C)nc3N)[nH]c2c1	-1	1	10	19*	4	-4
C=CC[C@H]1c2ccccc2[C@H]2N3N=Cc4ccccc4[C@H]3[C@H](CCc3ccccc3)C(=O)N2N1C(=O)c1ccccc1	11	-1	-11	-6	nt	nt
CC(C)=C(NC(=O)c1ccccc1)C(=O)Nc1cccc(C(=O)O)c1	1	-1	2	-5	-3	nt
COc1ccc(C(=O)N(c2ccc(C)cc2)C2C=CS(=O)(=O)C2)cc1OC (stereo unspecified)	-4	-4	-6	20*	4	-5
O=C(NCC(c1ccccc1)c1ccccc1)[C@H](Cc1ccccc1)NC1(C(=O)NC2CCCCC2)CCOCC1	nt	-1	-2	-4	nt	nt
O=C(NNC(=S)NC(=O)c1ccccc1Cl)c1cccc([N+](=O)[O-])c1	5	3	6	0	10	nt
CC(C)N1CCCCC(NC(=O)c2ccc(Cl)cc2Cl)C1=O (stereo unspecified)	4	6	-7	-4	nt	nt
COC1=CC(=O)OC(c2ccc(C#N)cc2)C1 (stereo unspecified)	2	1	3	-1	-4	nt
CC(Sc1nnc(NC2CCCCC2)s1)C(=O)Nc1ccc2c(c1)C(=O)c1ccccc1C2=O (stereo unspecified)	5	0	11	24*	-4	-25
C#CCNC(=O)C[C@H]1C[C@@]2(C(=O)OC)C(=C[C@H](C3CCCC3)O[C@@H]2C)N(CCC2=CCCCC2)C1=O	6	2	3	6	nt	nt
O=C(Nc1ccc(Cl)cc1C(F)(F)F)c1ccccc1Cl	-2	-3	-3	29*	-8	-5
CCN(CC)C(=O)N1c2ccccc2Sc2ccccc21	-7	-3	7	18*	2	11
Cc1ccc(S(=O)(=O)NC(=O)c2cc(C)n(C3CC3)c2C)cc1	3	-3	12	24*	4	5
Cc1ccc2[nH]c3c(N4CCc5ccccc5C4)ncnc3c2c1	9	4	29	23*	2	13
COc1ccccc1NS(=O)(=O)c1cccc(NC(=O)c2ccc3ccccc3n2)c1	6	-2	-41	-36	-4	nt
CC(C)CN(C(=O)C1CCCCC1)C1CCS(=O)(=O)C1 (stereo unspecified)	-2	1	11	18*	-3	3
COc1ccccc1N/C=C1/Sc2cc(Cl)ccc2NC1=O	5	0	0	5	-4	nt
c1ccc(Oc2ccc(-c3ccnc4nc(N5CCN(c6ccccc6)CC5)nn34)cc2)cc1	7	-2	-9	22*	-7	4
Cc1ccc(NC(=S)NNC(=S)Nc2ccc(C)cc2C)cc1	1	5	11	18*	-3	5
CNc1ccc(OC)cc1-n1cnc(-c2ccc([N+](=O)[O-])cc2)c1	1	1	2	20*	2	8
COc1cc(S(=O)(=O)NCc2ccccc2)ccc1F	0	-2	0	19*	-5	-3
COCc1nnc(NS(=O)(=O)c2ccc(Cl)cc2)s1	2	-3	-6	-3	2	nt
CCN=C1S/C(=C\c2cn(C(C)=O)nc2-c2ccccc2)C(=O)N1CC	2	-3	-4	-8	5	nt
SMILES	rCAG RNA binder	PRMT1 inh	mABHD4 FP	SIAE inh	TCR CD3 inh	SIAE confirm
CCCCN1CCc2c(c3ccccc3n2Cc2ccccc2)C1	4	4	4	1	-2	nt
COc1ccc(-n2nnnc2C2c3ccccc3C(=O)N2C2CCN(Cc3ccccc3)CC2)cc1 (stereo unspecified)	1	-3	2	21*	5	4
CCCn1c(=O)[nH]c(=O)c2c1nc(-c1ccc(OC)c(Br)c1)n2CCOC	-4	-4	-8	21*	-1	-17
Nc1ccc(-c2n[nH]c(=O)c3ccccc23)cc1N	15	4	-2	19*	6	7
Cc1[nH]c2ccccc2c1/C=N/NC(=S)NCc1ccccc1	30	1	19	22*	-3	19*
CCOC(=O)C1=CCN(S(=O)(=O)c2ccccc2F)C1c1cccc(C)c1 (stereo unspecified)	1	-4	-1	8	1	nt
CC(C)(C)c1n[nH]c(=S)n(/N=C/c2cccs2)c1=O	1	1	-2	-2	-2	nt
O=C(O)c1cccc(S(=O)(=O)N(Cc2ccccc2)c2ccccc2Cl)c1	30	3	4	-3	-8	nt
CCNc1nc(NCC)nc(N/N=C/c2ccc(O)c(O)c2)n1	0	-1	13	18*	8	2
O=C1CCc2cc(NS(=O)(=O)c3ccc(Cl)cc3)cc3c2N1CC3	-2	-2	1	4	-4	nt
C=CCc1cccc(C=NNC(=O)c2ccco2)c1O	5	0	-4	1	nt	nt
CCc1c(C)c2ccc(OCC(N)=O)cc2oc1=O	-1	-3	-2	24*	-1	2
O=C1c2ccccc2C(=O)c2cc(N3CCCCC3)ccc21	3	-3	-19	22*	-31	42*
O=[N+]([O-])c1ccc(N/N=C/c2cccc(O)c2)cc1	10	3	15	20*	-3	-2
O=C(Cn1cnc2c(oc3ccccc32)c1=O)c1ccccc1	-1	-1	-1	18*	6	-3
Oc1ccccc1/C=N/n1c(-c2ccccc2)n[nH]c1=S	11	5	2	2	0	nt
Cc1n[nH]c(=S)n(/N=C/c2cccs2)c1=O	0	-4	1	19*	-4	-2
O=C(CCN1C(=O)c2ccccc2C1=O)Nc1cccc(O)c1	-1	-6	-1	20*	5	-1
O=C(CCc1c[nH]c2ccccc12)Nc1ccc(Oc2cccnc2)cc1	6	3	-9	22*	2	32*
Cc1ccc2nc(NC(=O)CCCc3nc4ccccc4s3)sc2c1	3	4	-5	-5	-6	nt
COc1ccccc1NC(=O)CCN1C(=O)/C(=C/c2cc(OC)c(OC)c(OC)c2)SC1=S	-1	6	5	6	-12	nt
CC(C)CCn1c(COc2ccccc2)n[nH]c1=S	-3	6	-7	20*	3	3
COc1ccc(S(=O)(=O)NCc2ccc(F)cc2)cc1OC	-2	1	0	0	4	nt

Assay outcomes (PubChem BioAssay)
